The term inhibition denotes the change of the read-out against control, counted positive when it falls.

Our source for the inhibition values is PubChem BioAssay AID493091 (Sanford-Burnham Center for Chemical Genomics, 2011).

In all, about 340,000 compounds went through this assay and about 3,000 (0.88%) were called active. The sample holds actives, similar compounds and a random draw of the others, so the mix is not that of the screen. Unmarked numbers belong to inactive results.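 Rule for the calls: active = inhibition above about 50% at 20 µM (limit read from the data); inactive = the rest.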

Sequence of Carboxy-terminal domain RNA polymerase II polypeptide A small phosphatase 1 (Homo sapiens) (Q9GZU7 76-261 limits assumed): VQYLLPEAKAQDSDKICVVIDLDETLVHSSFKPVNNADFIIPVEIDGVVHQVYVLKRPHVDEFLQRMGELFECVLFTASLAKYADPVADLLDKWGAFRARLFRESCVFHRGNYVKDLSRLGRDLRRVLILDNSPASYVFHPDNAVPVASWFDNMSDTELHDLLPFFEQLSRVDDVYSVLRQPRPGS

This assay addresses Carboxy-terminal domain RNA polymerase II polypeptide A small phosphatase 1 (Homo sapiens) (UniProt Q9GZU7). In words: inhibition of human SCP1 dephosphorylation activity – biochemical, colorimetric, uHTS, primary screen (AID 493091).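 Note: plate controls were DMSO wells with enzyme for no effect and wells lacking enzyme for full effect.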 The note with it: Recombinant Scp1, phosphopeptide, malachite green phosphate absorbance; at 20 µM; hits give high values. The gist of the method:
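Times: enzyme reaction 45 min at room temperature, colour 5 min, stabilisation 30 min. Material: SCP-1 catalytic fragment, aa 76-261. Medium: Acidic Tris acetate buffer with magnesium and detergent. Signal: colorimetric free-phosphate detection, absorbance 630 nm. Read-out basis: % inhibition of SCP-1 phosphate liberation. Reagent: Phosphorylated 17-residue peptide substrate.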
With `O=C(CCCOc1ccccc1)NNC(=O)c1ccc(Cl)cc1`, the inhibition was 0.5%.

On to `Cc1ccc(C)c(-c2nnc(NC(=O)CS(=O)(=O)c3ccccc3)o2)c1`, for which the inhibition was -3.82%.

On to `Cc1cc(/C=C2/SC(=O)N(CC(=O)N3CCCC3)C2=O)c(C)n1C`, for which the inhibition is -10.3%.

On to `O=C(C(NS(=O)(=O)c1cccc2nsnc12)c1ccccc1)N1CCN(c2ccccn2)CC1` (stereo not given), for which the inhibition is -0.35%.

As for `O=C(NN=Cc1ccccc1)c1ccccc1`, the inhibition is -6.69%.

For `COc1ccc(/C=C/CN2CCCC(C(=O)c3cc(F)ccc3F)C2)cc1` (stereo not given), the inhibition is -4.6%.

On to `O=C1C(=O)N(c2ccccc2)c2ccccc21`, for which the inhibition is -4.37%.

`CC(=O)CSc1nc(CCc2ccccc2)c(C#N)c(=O)[nH]1`: the inhibition is -7.04%.

In the case of `O=C(COC(=O)c1cnccn1)Nc1cccc2ccccc12`, the inhibition was -9.56%.

Regarding `O=C(COC(=O)CSc1ccccc1)Nc1ccc(F)cc1F`, the inhibition was -2.71%.

Regarding `COCCCn1c(SCC(=O)NC2CCCC2)nnc1-c1ccccc1`, the inhibition was -9.75%.

As for `CC(C)(C)C1CCc2c(sc3nc(SCC(N)=O)nc(N)c23)C1` (stereo not given), the inhibition is 5.56%.

For `COC(=O)C1C(=O)NCC1c1ccc(OC)cc1` (stereo not given), the inhibition is -1.05%.

With `O=C(Cc1ccccc1Cl)N1CCN(c2ccccn2)CC1`, the inhibition is -2.92%.

As for `CCCCOC(=O)c1ccc(N2C(=O)CC(N3CCN(C/C=C/c4ccccc4)CC3)C2=O)cc1` (stereo not given), the inhibition is -2.23%.

Take `Cn1cnc([N+](=O)[O-])c1Sc1ccccc1`: the inhibition is -15.4%.

For the molecule `COc1cnn(-c2ccc([N+](=O)[O-])cc2)c(=O)c1Cl`, the inhibition was -3.84%.

Turning to `CCCc1cc(=O)[nH]c(SCC(=O)Nc2ccc(C(=O)Nc3ccccc3OC)cc2)n1`, the inhibition was -2.71%.

Turning to `Nc1ccc2c(c1)C(=Cc1cccnc1)c1ccccc1-2`, the inhibition is -0.04%.

Consider `CC(C)OC(=O)CN1CCN(c2ccc(Cl)cc2)CC1`, for which the inhibition is 4.48%.

Turning to `Cc1coc2cc3oc(=O)c(CCC(=O)O)c(C)c3cc12`, the inhibition was -1.97%.

As for `Cc1cc2occ(CC(=O)NNC(=O)c3ccccc3F)c2cc1C`, the inhibition was -10.5%.

Regarding `COc1ccc(C(=O)NC(=S)Nc2ccccc2N2CCN(S(C)(=O)=O)CC2)cc1OC`, the inhibition is -10.7%.

On to `O=C(COc1ccc(/C=N/NC(=O)c2ccc(O)cc2)cc1)Nc1ccc([N+](=O)[O-])cc1`, for which the inhibition was -4.15%.

Consider `COc1ccc(OCC(=O)NNC(=O)c2ccc(-c3ccccc3)cc2)cc1`, for which the inhibition was 69.9% (active).

As to `COc1ccc(Cc2nnc(SCC(=O)Nc3ccc(C)c(Cl)c3)[nH]c2=O)cc1`, the inhibition is 48%.

`CN(CC(=O)NCCc1ccccn1)S(=O)(=O)c1ccc(Cl)cc1`: the inhibition is -6.06%.

`O=C(CNCc1cccs1)Nc1cc(S(=O)(=O)N2CCCC2)ccc1Cl`: the inhibition was 1.26%.

`Cc1cccc(C)c1NC(=O)COC(=O)c1ccccc1O`: the inhibition was -5.49%.

In the case of `CCCCNc1nc2ccccc2nc1NS(=O)(=O)c1cccs1`, the inhibition was -7.43%.

As to `Cc1ccc(S(=O)(=O)/N=S(\C)C(C)C)cc1` (stereo not given), the inhibition is -1%.

For `O=C(C1CCCO1)N1CCN(S(=O)(=O)c2ccc(Br)cc2)CC1` (stereo not given), the inhibition was -5.02%.

`CCSC1=C(C#N)C(=O)n2c1cc1c2CCCC1`: the inhibition was -1.97%.

Consider `CCc1nnc(SCc2cccc(F)c2)nc1CC`, for which the inhibition is -10.3%.

In the case of `CC(C)=CCN1CCN(Cc2cc3ccccc3[nH]2)CC1CCO` (stereo not given), the inhibition was -3.55%.

Turning to `COc1ccc(NC(=O)CN(C)C(=O)/C=C/c2cn(Cc3ccccc3)nc2-c2cccnc2)cc1`, the inhibition is 97.8% (active).

`Cn1c(N)c(C(=O)COC(=O)c2cccc(S(=O)(=O)N3CCOCC3)c2)c(=O)n(C)c1=O`: the inhibition is 3.96%.

Take `O=C(CSc1ccc(/C=N/NC(=O)c2cccc(F)c2)o1)Nc1ccccc1`: the inhibition is -3.74%.

`Oc1[nH]c2ccccc2c1N=Nc1c(F)c(F)c(F)c(F)c1F`: the inhibition is -10.4%.

With `CC1(C)CC(N2CCN(C(c3ccccc3)c3ccccc3)CC2)=CC(=[N+]2CCCCC2)C1`, the inhibition is 98.9% (active).

Turning to `COC(=O)c1ccc(OC(=O)c2nn(C)cc2Cl)c(OC)c1`, the inhibition is 1.35%.

As for `Cc1ccnc(-n2sc3ccccc3c2=O)n1`, the inhibition is 70.8% (active).

With `Cc1cc(C(=O)OCC(=O)NCc2ccco2)c(C)n1-c1ccccc1`, the inhibition was 73.1% (active).

As for `CC(=O)N1Cc2ccccc2CC1C(=O)O` (stereo not given), the inhibition was 12.9%.

On to `Cc1c(CCC(=O)O)c(=O)oc2c(C)c(OCc3ccccc3Cl)ccc12`, for which the inhibition is 97.5% (active).

For `O=C(NNC(=O)c1ccccc1[N+](=O)[O-])Nc1ccccc1C(F)(F)F`, the inhibition was 0.19%.

`Nc1nc(NCC(=O)O)nc(N2CCCCCC2)c1[N+](=O)[O-]`: the inhibition is 6.19%.

With `N#CCC(=O)Nc1ccc(C(=O)OCC(=O)Nc2sc3c(c2C#N)CCCC3)cc1`, the inhibition was 1.62%.

Take `C=CC1=C(C(=O)O)N2C(=O)[C@@H](NC(=O)/C(=N/OCC(=O)O)c3csc(N)n3)[C@H]2SC1`: the inhibition was 65.5% (active).

Take `O=C(CNC(=O)C(c1ccccc1)c1ccccc1)N/N=C\c1ccc2c(c1)OCO2`: the inhibition is 59.5% (active).

Consider `CCCOc1ccc(C(=O)C(CCC(CNCC)C(=O)c2ccc(OCCC)cc2)CNCC)cc1` (stereo not given), for which the inhibition was 10.4%.

Take `COc1c(C(C)C)oc2cc3oc(=O)ccc3cc12`: the inhibition was -9.44%.

For `O=C(O)COCC(=O)NCc1csc2ccc(Cl)cc12`, the inhibition was 11.2%.

As to `Cc1cccc(N=Nc2c(O)[nH]c3ccc(F)cc23)c1`, the inhibition was -10.6%.

Take `CCOc1ccc(NC(=O)C2CC(=O)N=C(N)S2)cc1` (stereo not given): the inhibition was -10.8%.

On to `Cc1ccc(S(=O)(=O)Nc2ccc3c(c2)C(=O)N([C@H](C)CO)C[C@@H](C)[C@@H](CN(C)C(=O)Nc2cccc4ccccc24)O3)cc1`, for which the inhibition is 59.1% (active).

In the case of `CC(=O)Nc1ccc(S(=O)(=O)NC(C)C(=O)OCCOc2ccc(F)cc2)cc1` (stereo not given), the inhibition is -7.64%.

With `COc1cccc2cc(-c3cc(=O)oc4cc(C)c(O)cc34)oc12`, the inhibition is 58.8% (active).

As to `CCOC(=O)CCCCCC(=O)Nc1ccc2c(c1)CC(=O)N([C@@H](C)CO)C[C@H](C)[C@@H](CN(C)Cc1ccccc1)O2`, the inhibition was -4.43%.

For `C=C1CCN([C@H](C(=O)NCc2cc(OC)c(OC)c(OC)c2)C(C)C)S(=O)(=O)c2ccccc21`, the inhibition is -5.59%.

Consider `C/C(CC(=O)Nc1ccc(Cl)cc1)=N\NC(=O)C(=O)NCCO`, for which the inhibition is -2.46%.

As to `Nn1cnnc1N/N=C/c1cc([N+](=O)[O-])c(Cl)cc1Cl`, the inhibition is 71.5% (active).

On to `COc1ccccc1OCCNC(=O)C(CCSC)NC(=O)COc1ccccc1` (stereo not given), for which the inhibition was -8.06%.

In the case of `COc1ccc(S(=O)(=O)NCCCCOc2ccc(Cl)cc2)cc1`, the inhibition was -3.96%.

Regarding `Cc1cccc(N2CCN(Cc3nc(C4CC4)no3)CC2)n1`, the inhibition is -8.45%.

For the molecule `O=C(N/C(=C\c1ccc(F)cc1)C(=O)N1CCCCCC1)c1ccccc1`, the inhibition is -0.73%.

As for `CC1C(=O)C(C)C(c2ccc(O)cc2)NC1c1ccc(O)cc1` (stereo not given), the inhibition was -7.74%.

As for `Cc1ccc(C(=O)Nc2nc(N)n(-c3ccccc3)n2)cc1`, the inhibition was -3.84%.

Take `CCCNC(=O)CCc1c(C)nc2c(c(C)nn2-c2ccccc2)c1C`: the inhibition is -19%.

With `Clc1ccc(Cn2ncc3c(NCc4cccnc4)ncnc32)cc1`, the inhibition is 2.57%.

As for `CC(C)C(=O)NC(NC(=S)NC1CCS(=O)(=O)C1)C(Cl)(Cl)Cl` (stereo not given), the inhibition is -9.76%.

`CC[n+]1c(C)n(-c2ccccc2)c2ccc(NC(C)=O)cc21`: the inhibition is 59.6% (active).

With `COc1ccc(NC(=O)N(C)C[C@H]2Oc3ccc(NC(=O)C4CC4)cc3C(=O)N([C@H](C)CO)C[C@@H]2C)cc1`, the inhibition is 67.9% (active).

For the molecule `CC1CC(C)CN(C/C=C/c2ccccc2[N+](=O)[O-])C1` (stereo not given), the inhibition was -6.48%.

As to `O=C(N/N=C/c1ccco1)c1csc2c1CCCC2`, the inhibition is 0.11%.

For the molecule `CN(c1ccccc1)S(=O)(=O)c1ccc(Cl)c(C(=O)OCC(=O)N2CCOCC2)c1`, the inhibition was -10.4%.

On to `C=CCn1c(=S)[nH]c2scc(-c3ccco3)c2c1=O`, for which the inhibition was 67.9% (active).

`CN(C(=O)COC(=O)c1cc(-c2ccco2)nc2ccccc12)C1CCS(=O)(=O)C1` (stereo not given): the inhibition is 88.8% (active).

On to `COc1cccc(CC(=O)OCC(=O)NCc2ccc3c(c2)OCO3)c1`, for which the inhibition is 64.5% (active).

Consider `CCCn1nc(NS(=O)(=O)c2ccc(F)cc2)c2cc3ccccc3nc21`, for which the inhibition was 3.78%.

Turning to `CCOc1ccc(-c2nnn(CC(=O)N3CCN(c4ccc(OC)cc4)CC3)n2)cc1OCC`, the inhibition is -1.29%.

Take `O=C(COC(=O)c1ccc(F)cc1F)Nc1ncccn1`: the inhibition is 87% (active).

On to `CCCCSc1nnc(-c2ccc(C)cc2)o1`, for which the inhibition was 81.5% (active).

Turning to `CCNc1ccc(C(=O)OCC(=O)N2c3ccccc3NC(=O)C2(C)C)cc1[N+](=O)[O-]`, the inhibition was -9.83%.

Regarding `O=C(/C=C/c1cccc([N+](=O)[O-])c1)NCCSCc1ccco1`, the inhibition was -5.27%.

For `CCOc1ccc(C(=O)CCN2CCOCC2)cc1`, the inhibition was -2.17%.

`CC(=O)Nc1ccc(OCC(O)CN2CCN(c3ccccc3Cl)CC2)cc1` (stereo not given): the inhibition was 0.19%.

`Cc1ccc(CNC(=O)C(=O)c2cn(CC(=O)N3CCCC3)c3ccccc23)cc1`: the inhibition is -10.2%.

For `COCCC(=O)N1CCC(Oc2ccc(C(=O)NCc3ccon3)cc2)CC1`, the inhibition is -1.77%.

For the molecule `CCn1c(=S)sc2c(=O)n(CC(=O)Nc3cccc(Br)c3)c(C)nc21`, the inhibition was -11%.
